# Only some compounds are listed: those with a hit (about 2.3% of all), similar ones and a draw of the others.
# STAT1 blocker: STAT1 signaling inhibitors, primary screen, cell-based, HTS, luciferase reporter; inhibition, % at 5.5 µM; hit rate 0.35% among 200,000; NIH 3T3 STAT1-luciferase reporter, IFN-gamma, luminescence;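 active means inhibition above a set limit, the mean inhibition across all tested compounds plus 3 SD, cut at about 34% in these data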;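 further: 0% = IFN-gamma with DMSO and 100% = IFN-gamma with 300 µM nifuroxazide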
# HSP90 inh: HSP90 inhibitors, primary screen, cell lysate, luminescence | inhibition, % at 5.6 µM | Rabbit reticulocyte lysate, luciferase refolding luminescence, 3 h | Heat shock protein HSP 90 (rabbit reticulocyte lysate; luciferase refolding) | hit rate 0.91% among 290,000 | AID 1789, 2009;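 active means inhibition above the screen-wide mean plus 3 SD, computed separately per campaign, cut at about 16% in these data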;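 further: 0% = DMSO wells and 100% = 60 µM geldanamycin wells; inhibitors lower the luminescence because luciferase stays unfolded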
# PPC-1+TRAIL kill: compounds killing PPC-1 cancer cells with TRAIL present, primary screen, TRAIL potentiator project, ATPLite luminescence, uHTS; hit rate 0.41% among 220,000; cell killing (% activity), % at 4 µM or 5 µM; PPC-1 cells + TRAIL, ATPLite viability luminescence; AID 1443, 2008;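 active means cell killing above 50% in the first pass at 4 µM, then a duplicate retest at 5 µM averaging 50% or more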;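 further: plate controls were cells with TRAIL plus DMSO for no effect and medium-only wells lacking cells for full effect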
# STAT3 blocker: IL-6 driven STAT3 reporter inhibitors, primary screen, U3A cells, luciferase, luminescence, MLSCN library. IL-6 STAT3-luciferase reporter; host cell line lacks STAT1. hit rate 0.89% among 190,000. inhibition, % at 5.5 µM. AID 862, 2007;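 active means inhibition above the mean inhibition across all screened compounds plus 3 SD, cut at about 44% in these data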;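 further: 0% = DMSO only wells and 100% = 100 µM nifuroxazide control wells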
# TRAIL sens C8: viability loss with TRAIL in NB7+C8 cells, primary screen, TRAIL sensitizer project, cell-based, ATPlite luminescence. hit rate 1% among 360,000. inhibition (viability loss, TRAIL sensitization), % at 10 µM;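 active means compounds causing at least 50% loss of cell viability in the single-dose screen, relative to plate controls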
# STAT3 act: IL-6 driven STAT3 reporter potentiators, primary screen, U3A cells, luciferase, luminescence, MLSCN library; IL-6 STAT3-luciferase reporter; 100% = signal with IL-6 EC80 alone; activation (% of control), % at 5.6 µM; hit rate 0.91% among 190,000; AID 871, 2007;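 active means activation above the screen-wide mean of compound activation plus 3 SD, cut at about 130% in these data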;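 further: 0% = background luminescence of wells with medium and substrate only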
#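 System – human U3A cells carrying STAT3-luciferase construct · Probe or stimulus – Interleukin-6, 33 ng/mL · Schedule – compound 1 h, then IL-6 6 h at 37 °C · Signal – luminescence from STAT3-driven luciferase reporter · Evaluation – percent of IL-6-only median luminescence · Benchmarks – IL-6-only high control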
# * hit, by the source's call; · = no result shown.
SMILES,STAT1 blocker,HSP90 inh,PPC-1+TRAIL kill,STAT3 blocker,TRAIL sens C8,STAT3 act
O=C(CN1C(=O)NC2(CCCCC2)C1=O)Nc1cccc(S(=O)(=O)N2CCCC2)c1,·,·,·,·,-7,·
CNC[C@H](CC1CCCCC1)NC[C@H](Cc1ccccc1)NCCC12CC3CC(CC(C3)C1)C2,·,4,·,·,96*,·
c1ccc(COc2ncnc3c2ncn3CCCNCC(c2ccccc2)c2ccccc2)cc1,·,·,·,·,63*,·
COc1cc2c(cc1OC)C(c1ccccc1)N(C(=O)CCl)CC2 (stereo not given),-1,2,11,29,86*,85
S=c1nccc(-c2ccc3c(c2)CCO3)[nH]1,·,0,17,·,5,·
NC1=NS(=O)(=O)NC1c1cccc(F)c1 (stereo not given),-7,-2,13,4,-9,100
Cc1cc(C(=O)N/N=C/c2c(C)nn(-c3ccccc3)c2C)n[nH]1,·,7,14,·,12,·
Cc1cc(C)cc(NS(=O)(=O)c2ccc3[nH]cc(C(=O)NCc4ccco4)c(=O)c3c2)c1,4,3,19,16,84*,89
CCOc1ccc2oc(C(=O)NC3CC(C)(C)NC(C)(C)C3)c(C)c2c1,-12,2,24,5,2,103
C=CCNC(=S)Nc1ccc2nsnc2c1,6,-1,6,1,0,102
Cc1nc([N+](=O)[O-])c(Br)n1CC(=O)c1ccc2ccccc2c1,13,17*,24,-14,23,117
O=C(C#Cc1cccc([N+](=O)[O-])c1)c1ccccc1,10,-2,9,7,83*,95
COc1ccc2c(=O)c3c(=O)n(-c4ccccc4)c(-c4ccco4)nc3oc2c1,-11,-4,11,1,-2,97
COC1=C(C)C(=O)C2=C(C1=O)C1C3CC4=C(C(=O)C(OC)=C(C)C4=O)C(CNC(=O)C(C)=O)N3C(C#N)C(C2)N1C (stereo not given),·,·,·,·,86*,·
O=C(NC1CCCC1)C(c1ccccc1)N(Cc1cccnc1)C(=O)Cc1cccs1 (stereo not given),2,0,3,4,9,103
CCc1ccc(C2c3[nH]c4ccccc4c3CCN2C(=O)c2cc(C)nn2C)cc1 (stereo not given),13,-4,29,-32,18,133*
CC(C)(C)c1ccc(O)c(/C=N\O)c1,-6,7,-23,-16,72*,114
Cc1ccc(N/C(N)=N/c2nc(CSc3nnc(C)s3)cc(=O)[nH]2)c(C)c1,5,-4,7,-25,-22,135*
COc1ncnc2c1ncn2CCCNCC(c1ccccc1)c1ccccc1,·,·,·,·,2,·
N#CC(c1cccc(Cl)c1)c1ccc2c(C(F)(F)F)cc(C(F)(F)F)nc2n1 (stereo not given),61*,-1,33,86*,30,29
O=C1Nc2ccccc2/C1=C\C(=O)c1ccccc1,·,0,·,·,15,·
CCOC(=O)C1=C(CC)Nc2ccccc2N=C1NC(=O)Nc1ccc(Cl)c(Cl)c1,7,0,-8,-7,56*,104
Nc1ccccc1C(=O)N=Nc1[nH]c(N)c2ccccc12,-13,8,42,14,51*,90
NC(=S)NN=C1c2cc(OCCN3CCOCC3)ccc2-c2ccc(OCCN3CCOCC3)cc21,·,-2,·,·,84*,·
O=C(Nc1nc2ccccc2n1CCN1CCCCC1)c1ccc(Cl)cc1,0,-1,-3,-18,·,122
SMILES,STAT1 blocker,HSP90 inh,PPC-1+TRAIL kill,STAT3 blocker,TRAIL sens C8,STAT3 act
CN(C)C(=S)N=Nc1[nH]c2ccccc2c1O,-88,2,15,-57,·,152*
Cc1nnc(SCC(=O)Nc2ccc(-c3nc4ccccc4s3)cc2)s1,-63,-6,22,-8,67*,105
Cc1cccc(NC(=S)N/N=C/c2ccc([N+](=O)[O-])s2)c1,12,-5,1,15,48*,90
Cc1cccc(C(=O)NCC2CCN(C(=O)c3cccc(C)c3)CC2)c1,·,-1,·,·,1,·
CCOC(=O)N1CCC(Nc2c(OCC)c(=O)c2=O)CC1,-7,0,52*,9,4,100
Cn1cnc([N+](=O)[O-])c1Sc1ncnc2nc[nH]c12,·,1,17,·,67*,·
C/C(=N\Nc1ccc(Cl)c(C(=O)O)c1)c1cccs1,·,-2,7,·,1,·
CC(C)C[C@H](NC(=O)c1nc[nH]c1C(=O)N[C@@H](CCCCNC(=O)OC(C)(C)C)C(=O)OC(C)(C)C)C(=O)OCc1ccccc1,·,-2,·,·,63*,·
O=C(OCC12CC3CC(CC(C3)C1)C2)c1ccc(NCc2cc(O)ccc2O)cc1,·,·,·,·,92*,·
CC(C)NC(=O)C1(C)Cc2c(-c3cccc(C(F)(F)F)c3)ccnc2O1 (stereo not given),·,·,·,·,1,·
COc1ccc(NC(=O)c2cc(-c3ccncc3)nc3ccc(Br)cc23)cc1OC,·,3,·,·,54*,·
Nc1nc(NC(=O)c2cccs2)nn1-c1ccccc1,-24,-3,33,-3,0,106
CC(C)=NNc1ncnc2nc[nH]c12,·,·,·,·,8,·
O=C(/C=C/c1cccs1)N1CCc2ccccc21,-38,13,58*,30,56*,77
Cn1nccc1C(=O)Oc1cccc(/C=N/NC(=O)c2ccccc2O)c1,-6,-16,36,38,53*,71
Cc1nnc(NC(=O)C2CCN(C(=O)c3ccco3)CC2)s1,·,16*,·,·,-6,·
O=C1CCCc2nc(N3CCc4ccccc43)ncc21,-55,-4,41,13,52*,93
Cc1[nH]c2ccccc2c1/C=N/Nc1ccccn1,-12,-2,10,1,·,99
COc1ccc(CC(N)c2csc(NC(=O)c3cc(C(C)(C)C)nn3Cc3ccccc3)n2)cc1 (stereo not given),·,·,·,·,50*,·
O=[N+]([O-])c1cccnc1Oc1ccc(F)cc1,·,1,7,·,-7,·
O=[N+]([O-])c1cccc2nc(-c3ccccc3)c(-c3ccccc3)nc12,·,3,·,·,-15,·
Nn1c(-c2ccc(F)cc2)nc2ccccc2c1=O,·,1,·,·,-10,·
O=C(N/N=C\c1c(O)ccc2ccccc12)c1ccc(O)cc1,·,-4,·,·,21,·
CCCCC(=O)Nc1ccc(C2C(=O)c3ccccc3C2=O)cc1,·,·,·,·,48*,·
Cc1ccc(C(C)C)c(OCC(=O)Nc2ccc3c(c2)nc(CCN2CCCCC2)n3C)c1,·,0,·,·,56*,·
CCCCN(CC)C(=S)Nc1ccc2nc(N3CCN(C)CC3)cc(C)c2c1,12,28*,22,6,38,95

# Compound activity deposited in PubChem by several laboratories.
